Test results: ChEMBL document CHEMBL1127752, “Synthesis and antitumor activity of novel mitomycin derivatives containing functional groups at the C-6-methyl position” (J Med Chem, 1994)

Experiments:
[1] = system: CCRF S-180; assay: Optimal dose towards sarcoma 180 cells, inoculated subcutaneously to the axillary region of ddY mice; format: functional, Mus musculus
In short: (§1)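 Sarcoma 180 cells implanted sc in the axillary region of ddY mice on day 0; compounds given iv on day 1. Tumor volume compared treated versus control (T/C). 50% growth-inhibitory dose calculated from the dose-response curve; optimal dose also recorded.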

[2] = system: HeLa; assay: In vitro anticellular activity tested against HeLa S3 cells; format: functional, cell-based; details: Homo sapiens
In short: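 HeLa S3 cells seeded on day 0, then exposed to drug for 1 h on day 1; anticellular activity determined by a previously described method.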

[3] = system: Mus musculus; assay: In vivo antitumor activity against lymphatic leukemia P388 cells resistant to mitomycin C (MMC) was measured as maximal increase in life span of the treated mice at optimal dose of 13 mg/kg; format: functional
[4] = system: Mus musculus; assay: In vivo antitumor activity against lymphatic leukemia P388 cells sensitive to mitomycin C (MMC) was measured as maximal increase in life span of the treated mice at optimal dose of 13 mg/kg; format: functional
[5] = system: Mus musculus; assay: Effective dose that gave 50% inhibition of tumor growth was calculated towards sarcoma 180 cells which were inoculated subcutaneously to the axillary region of ddY mice; format: functional; details: Mus musculus, 180, sc; in short: as §1
[6] = system: Mus musculus; assay: In vivo antitumor activity against lymphatic leukemia P388 cells resistant to mitomycin C (MMC) was measured as maximal increase in life span of the treated mice at optimal dose of 9.0 mg/kg; format: functional
[7] = system: Mus musculus; assay: In vivo antitumor activity against lymphatic leukemia P388 cells resistant to mitomycin C (MMC) was measured as maximal increase in life span of the treated mice at optimal dose of 25 mg/kg; format: functional
[8] = system: Mus musculus; assay: In vivo antitumor activity against lymphatic leukemia P388 cells sensitive to mitomycin C (MMC) was measured as maximal increase in life span of the treated mice at optimal dose of 25 mg/kg; format: functional
[9] = system: Mus musculus; assay: In vivo antitumor activity against lymphatic leukemia P388 cells sensitive to mitomycin C (MMC) was measured as maximal increase in life span of the treated mice at optimal dose of 3.1 mg/kg; format: functional
[10] = system: CCRF S-180; assay: Tumor volume of sarcoma 180 cells which were inoculated […] to the axillary region of ddY mice, after treatment; format: functional, Mus musculus
[11] = system: Mus musculus; assay: In vivo antitumor activity against lymphatic leukemia P388 cells resistant to mitomycin C (MMC) was measured as maximal increase in life span of the treated mice at optimal dose of 50 mg/kg; format: functional
[12] = system: Mus musculus; assay: The in vivo antitumor activity against lymphatic leukemia P388 cells resistant to mitomycin C (MMC) in mice was measured as maximal increase in life span of the treated mice at optimal dose of 3.1 mg/kg; format: functional
[13] = system: Mus musculus; assay: In vivo antitumor activity against lymphatic leukemia P388 cells resistant to mitomycin C (MMC) was measured as maximal increase in life span of the treated mice at optimal dose of 6.0 mg/kg; format: functional
[14] = system: Mus musculus; assay: In vivo antitumor activity against lymphatic leukemia P388 cells resistant to mitomycin C (MMC) was measured as maximal increase in life span of the treated mice at optimal dose of 1.6 mg/kg; format: functional
[15] = system: Mus musculus; assay: In vivo antitumor activity against lymphatic leukemia P388 cells sensitive to mitomycin C (MMC) was measured as maximal increase in life span of the treated mice at optimal dose of 0.78 mg/kg; format: functional
[16] = system: Mus musculus; assay: In vivo antitumor activity against lymphatic leukemia P388 cells resistant to mitomycin C (MMC) was measured as maximal increase in life span of the treated mice at optimal dose of 1.0-4.0 mg/kg; format: functional
[17] = system: HeLa; assay: In vitro anticellular activity against HeLa S3 cells; 0.82-1.4; format: functional, cell-based; details: Homo sapiens
[18] = system: Mus musculus; assay: Effective dose that gave 50% inhibition of tumor growth was calculated towards sarcoma 180 cells which were inoculated subcutaneously to the axillary region of ddY mice; 1.9-3.7; format: functional; details: Mus musculus, 180, sc
[19] = system: Mus musculus; assay: In vivo antitumor activity against lymphatic leukemia P388 cells sensitive to mitomycin C (MMC) was measured as maximal increase in life span of the treated mice at optimal dose of 1.0-6.0 mg/kg; 38-84; format: functional
[20] = system: Mus musculus; assay: Tumor volume was calculated against sarcoma 180 cells which were inoculated subcutaneously to the axillary region of ddY mice; 0.28-0.46
[21] = system: Mus musculus; assay: Optimal dose was calculated towards sarcoma 180 cells which were inoculated subcutaneously to the axillary region of ddY mice; 4.0-6.0; format: functional
[22] = system: HeLa; assay: In vitro anticellular activity against HeLa S3 cells; 0.59-1.1; format: functional, cell-based; details: Homo sapiens

Row | SMILES | OD [1] [mg/kg] | IC50 [2] [µM] | ED50 [5] [mg/kg] | other results
1 | CO[C@@]12[C@H](COC(N)=O)C3=C(C(=O)C(CSC4OC(COC(C)=O)C(OC(C)=O)C(OC(C)=O)C4OC(C)=O)=C(N)C3=O)N1C[C@@H]1N[C@@H]12 (some centres undefined) | 25 | 1.1 | 24 | ILS at 13 mg/kg [3]: > 143%; ILS at 13 mg/kg [4]: 58%
2 | CO[C@@]12[C@H](COC(N)=O)C3=C(C(=O)C(CSc4nncn4C)=C(N)C3=O)N1C[C@@H]1N[C@@H]12 | 46 | 2.5 | 39 | ILS at 9 mg/kg [6]: > 71%
3 | CO[C@@]12[C@H](COC(N)=O)C3=C(C(=O)C(COC(C)C)=C(N)C3=O)N1C[C@@H]1N[C@@H]12 | 50 | 2.5 | 15 | ILS at 25 mg/kg [7]: > 97%; ILS at 25 mg/kg [8]: 55%
4 | COC(=O)CCSCC1=C(N)C(=O)C2=C(C1=O)N1C[C@@H]3N[C@@H]3[C@]1(OC)[C@@H]2COC(N)=O | 3.1 | 0.97 |  | ILS at 3.1 mg/kg [9]: 69%; T/C [10]: 0.63 min
5 | CO[C@@]12[C@H](COC(N)=O)C3=C(C(=O)C(CSc4nc5ccccc5s4)=C(N)C3=O)N1C[C@@H]1N[C@@H]12 | 50 | 0.7 | 36 | ILS at 50 mg/kg [11]: 57%; ILS at 13 mg/kg [4]: 40%
6 | CO[C@@]12[C@H](COC(N)=O)C3=C(C(=O)C(CSc4nccs4)=C(N)C3=O)N1C[C@@H]1N[C@@H]12 | 13 | 1.4 | 8.9 | ILS at 3.1 mg/kg [9]: 49%; ILS at 3.1 mg/kg [12]: 26%
7 | C=CCSCC1=C(N)C(=O)C2=C(C1=O)N1C[C@@H]3N[C@@H]3[C@]1(OC)[C@@H]2COC(N)=O | 14 | 2.3 |  | ILS at 6 mg/kg [13]: 33%; T/C [10]: 0.77 min
8 | CO[C@@]12[C@H](COC(N)=O)C3=C(C(=O)C(CSc4ncccn4)=C(N)C3=O)N1C[C@@H]1N[C@@H]12 | 13 | 0.95 | 8.9 | ILS at 1.6 mg/kg [14]: > 92%; ILS at 0.78 mg/kg [15]: 58%
9 | CO[C@@]12[C@H](COC(N)=O)C3=C(C(=O)C(C)=C(N)C3=O)N1C[C@@H]1N[C@@H]12 [MITOMYCIN] |  |  |  | ILS [16]: 23%; IC50 [17]: 1.4 µM; ED50 [18]: 3.7 mg/kg; ILS [19]: 84%; T/C [20]: 0.46; OD [21]: 6 mg/kg; IC50 [22]: 1.1 µM
